# In ChEMBL document CHEMBL6177935, “Design and synthesis of novel multi-target tetrabromophthalimides as CBS and Topo-II inhibitors and DNA intercalators” (RSC Med Chem, 2024):
# Activity calls are given as the source filed them. The rule behind the calls is not given here.
# How the values were obtained:
# [1] = tested on: HNO 97 cell line; experiment: Growth inhibition of human HNO 97 cells at 100 ug/ml measured after 48 hrs by SRB assay relative to control; format: functional; details: dose 100.0 µg/ml, pooled result: one value given for 15 cell lines, strains, targets or settings
# In short: (§1)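 SRB screen on fifteen human cancer lines. Cells seeded at 3×10^3 per well and left 24 h to attach. A single concentration of 100 µg/mL was tested in triplicate wells for 48 h, with 1% v/v DMSO as vehicle control. Cells fixed in 20% TCA, stained with 0.4% SRB and read at 570 nm. Survival fraction = OD treated/OD control.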
# [2] = tested on: HN; experiment: Growth inhibition of human HN cells at 100 ug/ml measured after 48 hrs by SRB assay relative to control; format: functional; details: dose 100.0 µg/ml, pooled result: one value given for 15 cell lines, strains, targets or settings; in short: as §1
# [3] = tested on: MCF7; experiment: Growth inhibition of human MCF7 cells at 100 ug/ml measured after 48 hrs by SRB assay relative to control; format: functional; details: dose 100.0 µg/ml, pooled result: one value given for 15 cell lines, strains, targets or settings; in short: as §1
# [4] = tested on: MDA-MB-468; experiment: Growth inhibition of human MDA-MB-468 cells at 100 ug/ml measured after 48 hrs by SRB assay relative to control; format: functional; details: dose 100.0 µg/ml, pooled result: one value given for 15 cell lines, strains, targets or settings; in short: as §1
# [5] = tested on: Caco-2; experiment: Growth inhibition of human Caco-2 cells at 100 ug/ml measured after 48 hrs by SRB assay relative to control; format: functional; details: dose 100.0 µg/ml, pooled result: one value given for 15 cell lines, strains, targets or settings; in short: as §1
# [6] = tested on: HCT-116; experiment: Growth inhibition of human HCT-116 cells at 100 ug/ml measured after 48 hrs by SRB assay relative to control; format: functional; details: dose 100.0 µg/ml, pooled result: one value given for 15 cell lines, strains, targets or settings; in short: as §1
# [7] = tested on: HEp-2; experiment: Growth inhibition of human HEp-2 cells at 100 ug/ml measured after 48 hrs by SRB assay relative to control; format: functional; details: dose 100.0 µg/ml, pooled result: one value given for 15 cell lines, strains, targets or settings; in short: as §1
# [8] = tested on: HepG2; experiment: Growth inhibition of human HepG2 cells at 100 ug/ml measured after 48 hrs by SRB assay relative to control; format: functional; details: dose 100.0 µg/ml, pooled result: one value given for 15 cell lines, strains, targets or settings; in short: as §1
# [9] = tested on: A-431; experiment: Growth inhibition of human A-431 cells at 100 ug/ml measured after 48 hrs by SRB assay relative to control; format: functional; details: dose 100.0 µg/ml, pooled result: one value given for 15 cell lines, strains, targets or settings; in short: as §1
# [10] = tested on: A-375; experiment: Growth inhibition of human A-375 cells at 100 ug/ml measured after 48 hrs by SRB assay relative to control; format: functional; details: dose 100.0 µg/ml, pooled result: one value given for 15 cell lines, strains, targets or settings; in short: as §1
# [11] = tested on: NCI-H1299; experiment: Growth inhibition of human NCI-H1299 cells at 100 ug/ml measured after 48 hrs by SRB assay relative to control; format: functional; details: dose 100.0 µg/ml, pooled result: one value given for 15 cell lines, strains, targets or settings; in short: as §1
# [12] = tested on: A549; experiment: Growth inhibition of human A549 cells at 100 ug/ml measured after 48 hrs by SRB assay relative to control; format: functional; details: dose 100.0 µg/ml, pooled result: one value given for 15 cell lines, strains, targets or settings; in short: as §1
# [13] = tested on: PC-3; experiment: Growth inhibition of human PC-3 cells at 100 ug/ml measured after 48 hrs by SRB assay relative to control; format: functional; details: dose 100.0 µg/ml, pooled result: one value given for 15 cell lines, strains, targets or settings; in short: as §1
# [14] = tested on: FaDu; experiment: Growth inhibition of human FaDu cells at 100 ug/ml measured after 48 hrs by SRB assay relative to control; format: functional; details: dose 100.0 µg/ml, pooled result: one value given for 15 cell lines, strains, targets or settings; in short: as §1
# [15] = tested on: HeLa; experiment: Growth inhibition of human HeLa cells at 100 ug/ml measured after 48 hrs by SRB assay relative to control; format: functional; details: dose 100.0 µg/ml, pooled result: one value given for 15 cell lines, strains, targets or settings; in short: as §1
# [16] = tested on: MDA-MB-468; experiment: Growth inhibition of human MDA-MB-468 cells measured after 48 hrs by SRB assay; format: functional, cell-based; details: MDA-MB-468, 48 h
# In short: (§2)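 SRB assay. Cells seeded at 3×10^3 per well and attached 24 h, then exposed for 48 h to 12.5, 25, 50 and 62.5 µg/mL in triplicate wells, with 1% v/v DMSO vehicle. Cells fixed in 20% TCA, stained with 0.4% SRB and read at 570 nm. Survival fraction = OD treated/OD control, and IC50 taken from a sigmoidal dose-response fit.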
# [17] = tested on: FaDu; experiment: Growth inhibition of human FaDu cells measured after 48 hrs by SRB assay; format: functional, cell-based; in short: as §2
# [18] = tested on: A-431; experiment: Growth inhibition of human A-431 cells measured after 48 hrs by SRB assay; format: functional, cell-based; in short: as §2
# [19] = tested on: PC-3; experiment: Growth inhibition of human PC-3 cells measured after 48 hrs by SRB assay; format: functional, cell-based; in short: as §2
# [20] = tested on: HeLa; experiment: Growth inhibition of human HeLa cells measured after 48 hrs by SRB assay; format: functional, cell-based; in short: as §2
# [21] = tested on: MDA-MB-468; experiment: Induction of apoptosis in human MDA-MB-468 cells assessed as upregulation of caspase-3 expression measured after 1 hr by ELISA relative to control; format: functional
# In short: (§3)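 Sandwich ELISA with wells precoated with capture antibody. Samples and standards (7-point curve) incubated 1 h at 37 °C, then biotin detection antibody 1 h at 37 °C, then avidin-HRP 30 min at 37 °C, with washes between steps. TMB added for 10-20 min at 37 °C in the dark, stopped with sulphuric acid and read at 450 nm. Duplicate readings averaged and zero standard subtracted.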
# [22] = tested on: MDA-MB-468; experiment: Induction of apoptosis in human MDA-MB-468 cells assessed as upregulation of caspase-7 expression measured after 1 hr by ELISA relative to control; format: functional; in short: as §3
# [23] = tested on: MDA-MB-468; experiment: Induction of apoptosis in human MDA-MB-468 cells assessed as upregulation of caspase-8 expression measured after 1 hr by ELISA relative to control; format: functional; in short: as §3
# [24] = tested on: MDA-MB-468; experiment: Induction of apoptosis in human MDA-MB-468 cells assessed as upregulation of caspase-9 expression measured after 1 hr by ELISA relative to control; format: functional; in short: as §3
# [25] = tested on: MDA-MB-468; experiment: Induction of apoptosis in human MDA-MB-468 cells assessed as upregulation of Bax expression measured after 1 hr by ELISA relative to control; format: functional; in short: as §3
# [26] = tested on: MDA-MB-468; experiment: Induction of apoptosis in human MDA-MB-468 cells assessed as upregulation of p53 expression measured after 1 hr by ELISA relative to control; format: functional; in short: as §3
# [27] = tested on: MDA-MB-468; experiment: Induction of apoptosis in human MDA-MB-468 cells assessed as down regulation of MMP2 expression measured after 1 hr by ELISA relative to control; format: functional; in short: as §3
# [28] = tested on: MDA-MB-468; experiment: Induction of apoptosis in human MDA-MB-468 cells assessed as down regulation of MMP9 expression measured after 1 hr by ELISA relative to control; format: functional; in short: as §3
# [29] = tested on: MDA-MB-468; experiment: Induction of apoptosis in human MDA-MB-468 cells assessed as down regulation of BCL-2 expression measured after 1 hr by ELISA relative to control; format: functional; in short: as §3
# [30] = target: Tubulin; experiment: Inhibition of [3H]-colchicine binding to biotinylated-tubulin (unknown origin) measured after 45 mins by scintillation counting analysis; format: protein-complex assay, Homo sapiens
# In short: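 Scintillation proximity assay run at 37 °C. Incubated 45 min at 37 °C, then the plate was read and percent inhibition calculated from raw counts.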
# [31] = target: T1, DNA topoisomerase 2-beta (Homo sapiens, UniProt Q02880); experiment: Inhibition of human topoisomerase IIB by sandwich ELISA
# T1 sequence (Q02880 whole entry, the tested form may be a part): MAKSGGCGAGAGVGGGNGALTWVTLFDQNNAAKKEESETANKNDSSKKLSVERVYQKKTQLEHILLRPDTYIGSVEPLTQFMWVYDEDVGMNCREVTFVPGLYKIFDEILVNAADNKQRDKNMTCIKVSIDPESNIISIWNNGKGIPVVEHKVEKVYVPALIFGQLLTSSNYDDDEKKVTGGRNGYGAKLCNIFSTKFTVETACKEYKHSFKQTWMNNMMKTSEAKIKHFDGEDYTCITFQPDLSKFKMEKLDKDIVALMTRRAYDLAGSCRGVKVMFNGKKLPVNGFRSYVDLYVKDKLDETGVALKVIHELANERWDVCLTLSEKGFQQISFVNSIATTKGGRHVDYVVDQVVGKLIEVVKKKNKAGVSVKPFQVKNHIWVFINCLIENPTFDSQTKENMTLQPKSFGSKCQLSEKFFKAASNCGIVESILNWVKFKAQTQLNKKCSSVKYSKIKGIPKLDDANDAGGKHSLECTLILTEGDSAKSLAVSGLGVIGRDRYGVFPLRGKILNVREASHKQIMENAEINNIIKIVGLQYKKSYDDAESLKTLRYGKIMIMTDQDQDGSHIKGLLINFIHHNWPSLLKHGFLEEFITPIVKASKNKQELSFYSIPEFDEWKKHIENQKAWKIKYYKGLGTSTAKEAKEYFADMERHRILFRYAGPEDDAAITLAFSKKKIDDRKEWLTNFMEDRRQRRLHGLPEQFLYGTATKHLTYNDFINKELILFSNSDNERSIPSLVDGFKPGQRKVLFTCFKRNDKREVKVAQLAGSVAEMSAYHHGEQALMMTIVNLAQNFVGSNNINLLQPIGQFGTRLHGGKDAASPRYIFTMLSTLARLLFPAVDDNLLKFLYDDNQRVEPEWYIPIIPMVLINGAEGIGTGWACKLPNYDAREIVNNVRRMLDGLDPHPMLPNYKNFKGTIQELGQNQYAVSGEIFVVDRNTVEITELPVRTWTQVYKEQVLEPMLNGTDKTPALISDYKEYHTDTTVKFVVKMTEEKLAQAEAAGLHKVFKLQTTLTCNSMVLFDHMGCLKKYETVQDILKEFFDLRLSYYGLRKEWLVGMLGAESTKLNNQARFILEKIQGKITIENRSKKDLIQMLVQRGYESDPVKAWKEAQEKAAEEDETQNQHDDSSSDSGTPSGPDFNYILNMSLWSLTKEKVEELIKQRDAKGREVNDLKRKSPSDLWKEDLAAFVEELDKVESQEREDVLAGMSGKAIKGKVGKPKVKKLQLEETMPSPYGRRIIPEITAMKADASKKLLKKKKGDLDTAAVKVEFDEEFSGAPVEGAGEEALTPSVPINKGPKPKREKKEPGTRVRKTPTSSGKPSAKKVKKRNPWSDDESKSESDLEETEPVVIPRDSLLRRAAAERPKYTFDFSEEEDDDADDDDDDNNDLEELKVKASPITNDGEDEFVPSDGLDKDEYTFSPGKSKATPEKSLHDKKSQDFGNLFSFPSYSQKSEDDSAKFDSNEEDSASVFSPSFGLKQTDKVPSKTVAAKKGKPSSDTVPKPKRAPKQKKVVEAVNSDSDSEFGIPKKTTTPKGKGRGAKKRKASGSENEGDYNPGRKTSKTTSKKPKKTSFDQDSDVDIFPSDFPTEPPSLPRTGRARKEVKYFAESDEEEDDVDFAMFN
# [32] = target: T1, DNA topoisomerase 2-beta; experiment: Inhibition of human topoisomerase IIB-mediated DNA fragmentation
# [33] = tested on: MDA-MB-468; experiment: Cell cycle analysis in human MDA-MB-468 cells assessed as accumulation of cells at G0-G1 phase at 3.1 uM measured after 48 hrs by propidium iodide staining based flow cytometry (reference value: 84.43%); format: functional
# In short: (§4)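 MDA-MB-468 cells, 2 x 10^5 per well in medium with 10% FBS, grown 24 h at 37 °C, 5% CO₂. Then exposed to 3.1 μM in 1% v/v DMSO for 48 h, washed in cold PBS and fixed in ice-cold 70% ethanol. Stained with PI for 15 min at 37 °C and read by flow cytometry.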
# [34] = tested on: MDA-MB-468; experiment: Cell cycle analysis in human MDA-MB-468 cells assessed as accumulation of cells at S phase at 3.1 uM measured after 48 hrs by propidium iodide staining based flow cytometry (reference value: 15.3%); format: functional; in short: as §4
# [35] = tested on: MDA-MB-468; experiment: Cell cycle analysis in human MDA-MB-468 cells assessed as accumulation of cells at G2-M phase at 3.1 uM measured after 48 hrs by propidium iodide staining based flow cytometry (reference value: 0.27%); format: functional; in short: as §4
smiles,measurement,setting,value
Cc1nnc(S)n(N2C(=O)c3c(Br)c(Br)c(Br)c(Br)c3C2=O)c1=O,growth inhibition (GI),[1],Active
same,growth inhibition (GI),[2],Active
same,growth inhibition (GI),[3],Active
same,growth inhibition (GI),[4],Active
same,growth inhibition (GI),[5],Active
same,growth inhibition (GI),[6],Active
same,growth inhibition (GI),[7],Active
same,growth inhibition (GI),[8],Active
same,growth inhibition (GI),[9],Active
same,growth inhibition (GI),[10],Active
same,growth inhibition (GI),[11],Active
same,growth inhibition (GI),[12],Active
same,growth inhibition (GI),[13],Active
same,growth inhibition (GI),[14],Active
same,growth inhibition (GI),[15],Active
same,IC50,[16],6.7 µg/mL
same,growth inhibition (GI),[17],Active
same,growth inhibition (GI),[18],Active
same,growth inhibition (GI),[19],Active
same,growth inhibition (GI),[20],Active
same,fold change (FC),[21],3.42
same,fold change (FC),[22],2.44
same,fold change (FC),[23],2.33
same,fold change (FC),[24],3.72
same,fold change (FC),[25],2.44
same,fold change (FC),[26],3.61
same,fold change (FC),[27],1.9
same,fold change (FC),[28],2.29
same,fold change (FC),[29],1.81
same,IC50,[30],3.18 µM
same,IC50,[31],26.1 µM
same,inhibition,[32],Active
same,Activity,[33],88.67%
same,Activity,[34],9.04%
same,Activity,[35],2.29%
